Experimental data published in ChEMBL document CHEMBL3272032, “Antifolate studies. Activities of 40 potential antimalarial compounds against sensitive and chlorguanide triazine resistant strains of folate-requiring bacteria and Escherichia coli” (J Med Chem, 1977).
The source made the active and inactive calls. The calls are words filed in the database; no cut-off is given here.

Assays:
Escherichia coli [1] = assay: Antibacterial activity against sensitive Escherichia coli ATCC 10536 assessed as reduction in growth; format: functional, organism-based
Outline: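 Growth inhibition in Sahyun et al. medium plus 0.6% acid-hydrolyzed casein. Growth read as turbidity on a Klett-Summerson photoelectric colorimeter. IC50 is the micromolar concentration giving 50% growth inhibition. Top concentration was 1000 μg/ml, or 100 μg/ml when compound was limited.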

Plasmodium berghei [2] = assay: Antimalarial activity against Plasmodium berghei infected in sc dosed mouse assessed as dose required to survivors for period of 60 days; format: functional
Outline: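 Mice infected with a blood-induced P. berghei inoculum were given one subcutaneous dose in peanut oil. Survivors at 60 days counted as cured. The minimum curative dose is the lowest dose that cured any mouse.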

Pediococcus [3] = assay: Fold increase in resistance, ratio of IC50 for chlorguanide triazine-resistant Pediococcus cerevisiae ATCC 808 to IC50 for sensitive Pediococcus cerevisiae ATCC 808; format: functional
Outline: (§1)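 Resistant substrains were made by serial transfer in rising concentrations of cycloguanil, and the most resistant isolate of each organism was used. Both strains were assayed turbidimetrically under identical conditions. FIR = IC50 of the resistant strain divided by IC50 of the sensitive parent.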

Enterococcus faecium [4] = assay: Antibacterial activity against sensitive Streptococcus faecium ATCC 8043 assessed as reduction in growth in presence of 0.002 ug/ml folic acid; format: functional, organism-based
Outline: (§2)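 Folate-requiring strains in the medium of the earlier assay method. Folic acid was 0.002 μg/ml for S. faecium and 0.001 μg/ml for L. casei. Turbidity read on a Klett-Summerson colorimeter. IC50 is the micromolar concentration reducing growth to 50% of control. Top concentration was 1000 μg/ml, or 100 μg/ml if supply was limited.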

Escherichia coli [5] = assay: Antibacterial activity against sensitive Escherichia coli ATCC 10536 assessed as reduction in growth in presence of p-aminobenzoic acid; format: functional, organism-based
Outline: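 Reversal test. Drug inhibition was challenged with PABA in Sahyun et al. medium plus 0.6% acid-hydrolyzed casein. Growth read as turbidity on a Klett-Summerson colorimeter. Scored as reversal or nonreversal of the drug inhibition.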

[6] = Antibacterial activity against sensitive Pediococcus cerevisiae ATCC 808 assessed as reduction; format: functional
Outline: (§3)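 P. cerevisiae grown with folinic acid at 0.001 μg/ml in the earlier-described medium. Turbidity read on a Klett-Summerson colorimeter. IC50 is the micromolar concentration reducing growth to 50% of control. Top concentration was 1000 μg/ml, or 100 μg/ml when supply was limited.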

Pediococcus [7] = assay: Antibacterial activity against sensitive Pediococcus cerevisiae ATCC 808 assessed as reduction in growth in presence of 0.001 ug/ml folinic acid; format: functional; outline: as §3
Lacticaseibacillus casei [8] = assay: Fold increase in resistance, ratio of IC50 for chlorguanide triazine-resistant Lactobacillus casei ATCC 7469 to IC50 for sensitive Lactobacillus casei ATCC 7469; format: functional; outline: as §1
Lacticaseibacillus casei [9] = assay: Antibacterial activity against sensitive Lactobacillus casei ATCC 7469 assessed as reduction in growth in presence of 0.001 ug/ml folic acid; format: functional, organism-based; outline: as §2
Enterococcus faecium [10] = assay: Antibacterial activity against sensitive Streptococcus faecium ATCC 8043 assessed as reduction in growth; format: functional, organism-based
Outline: (§4)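 Folate-requiring strains grown in medium with folic acid, 0.002 µg/ml for S. faecium and 0.001 µg/ml for L. casei; P. cerevisiae given folinic acid, 0.001 µg/ml. Resistant substrains came from serial transfer in rising chlorguanide triazine, and the most resistant were used. Compounds tested up to 1000 µg/ml, or 100 µg/ml when supply was limited. Growth read as Klett turbidity; IC50 is the µM concentration giving 50% growth inhibition.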

[11] = Antibacterial activity against chlorguanide triazine-resistant Pediococcus cerevisiae ATCC 808 assessed as reduction in growth; format: functional; outline: as §4
Lacticaseibacillus casei [12] = assay: Antibacterial activity against chlorguanide triazine-resistant Lactobacillus casei ATCC 7469 assessed as reduction in growth in presence of 0.001 ug/ml folic acid; format: functional, organism-based; outline: as §4
Lacticaseibacillus casei [13] = assay: Antibacterial activity against sensitive Lactobacillus casei ATCC 7469 assessed as reduction; format: functional, organism-based; outline: as §4
Plasmodium berghei [14] = assay: Antimalarial activity against Plasmodium berghei infected in sc dosed mouse assessed as active dose required to increase of 100% in mean survival time; format: functional; details: read-out: MED
Outline: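 Mice received a standard blood-induced P. berghei inoculum and were then treated with one subcutaneous dose of compound suspended in peanut oil. The minimum active dose is the lowest dose that raised mean survival time by 100%.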

Enterococcus faecium [15] = assay: Antibacterial activity against chlorguanide triazine-resistant Streptococcus faecium ATCC 8043 assessed as reduction in growth; format: functional, organism-based; outline: as §4
Lacticaseibacillus casei [16] = assay: Antibacterial activity against chlorguanide triazine-resistant Lactobacillus casei ATCC 7469 assessed as reduction in growth; format: functional, organism-based; outline: as §4
Enterococcus faecium [17] = assay: Fold increase in resistance, ratio of IC50 for chlorguanide triazine-resistant Streptococcus faecium ATCC 8043 to IC50 for sensitive Streptococcus faecium ATCC 8043; format: functional
Outline: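 Resistant S. faecium substrain raised by serial transfer in increasing chlorguanide triazine. IC50 (µM, 50% growth inhibition by turbidity) was found for resistant and parent strains in folic acid (0.002 µg/ml) medium. Fold increase taken as IC50 resistant / IC50 sensitive.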

Enterococcus faecium [18] = assay: Antibacterial activity against chlorguanide triazine-resistant Streptococcus faecium ATCC 8043 assessed as reduction in growth in presence of 0.002 ug/ml folic acid; format: functional, organism-based; outline: as §4

| SMILES | IC50 (Escherichia coli [1]) [µM] | MCD (Plasmodium berghei [2]) [mg/kg] | Ratio IC50 (Pediococcus [3]) | inhibition (Enterococcus faecium [4]) | inhibition (Escherichia coli [5]) | IC50 [6] [µM] | inhibition (Pediococcus [7]) | Ratio IC50 (Lacticaseibacillus casei [8]) | inhibition (Lacticaseibacillus casei [9]) | IC50 (Enterococcus faecium [10]) [µM] | IC50 [11] [µM] | inhibition (Lacticaseibacillus casei [12]) | IC50 (Lacticaseibacillus casei [13]) [µM] | minimal effective dose (Plasmodium berghei [14]) [mg/kg] | IC50 (Enterococcus faecium [15]) [µM] | IC50 (Lacticaseibacillus casei [16]) [µM] | Ratio IC50 (Enterococcus faecium [17]) | inhibition (Enterococcus faecium [18]) |
| --- | --- | --- | --- | --- | --- | --- | --- | --- | --- | --- | --- | --- | --- | --- | --- | --- | --- | --- |
| CCc1ccc(N2C(N)=NC(N)=NC2(C)C)cc1 | 1900 | >640 | >8 | inactive | Active | 42.6 | inactive | 11 | inactive | 0.036 | > 355 | inactive | 27.3 | 320 | > 350 | 291 | >9700 |  |
| Nc1ccc(S(=O)(=O)c2ccc(N)cc2)cc1 [DAPSONE] | 137 | 40 | >4 |  | inactive | 105 | Active | 0.24 | Active | > 4000 | > 400 |  | 314 | 20 | > 4000 | 75 |  |  |
| Nc1ccc(S(=O)(=O)Nc2nccs2)cc1 [SULFATHIAZOLE] | 7.8 | 160 |  |  | inactive | > 3900 |  |  |  | > 3900 |  |  | > 3900 | 40 | > 3900 | > 3900 |  |  |
| CCOC(=O)c1cnc(S)nc1O | > 5000 | 320 |  |  |  | > 5000 |  | 0.19 | Active | > 5000 |  |  | 3000 | 40 | > 5000 | 574 |  |  |
| CCN(CC)CCNc1nc(C(Cl)(Cl)Cl)nc2cc(Cl)ccc12 | 50 | 320 | 1 | Active | Active | 32 | Active | 0.27 | Active | 76 | 35 |  | 30 | 160 | 67 | 8 | 0.9 |  |
| Cc1ccccc1-c1nc2c(N)nc(N)nc2nc1N | 209 | 320 | 5 | inactive | Active | 8.5 | inactive | 0.03 | inactive | 1.1 | 44 |  | 68 | 40 | 124 | 1.9 | 113 |  |
| Nc1ccc(S(=O)(=O)Nc2ncccn2)cc1 [SULFADIAZINE] | 12 | 640 |  |  | inactive | > 4000 |  |  |  | > 4000 |  |  | > 4000 | 160 | > 4000 | > 4000 |  |  |
| O=C(NO)c1ccc(C(=O)NO)cc1 | > 5000 | 640 |  | Active |  | > 5000 |  | 1 | Active | 1700 |  | Active | 2600 | 320 | > 5000 | 3000 | 3 | Active |
| CCN(CC)CCCC(C)Nc1ccnc2cc(Cl)ccc12 (configuration not stated) [CHLOROQUINE] |  | 80 | 1 | Active |  | 2500 | Active | 1 | Active | 6600 | 2500 |  | 6400 | 20 | 7500 | 6000 | 1 |  |
| COc1nccnc1NS(=O)(=O)c1ccc(N)cc1 [SULFALENE] | 13.5 | 160 |  |  | inactive | > 3600 |  | 1 |  | > 3600 |  |  | 8200 | 40 | > 3600 | 8200 |  |  |
| COc1cc(NC(C)CCCN)c2ncccc2c1 (configuration not stated) [PRIMAQUINE] |  | 160 | 1 | Active |  | 580 | Active | 2 | Active | 1200 | 540 |  | 630 | 40 | 3000 | 1300 | 3 |  |
| Nc1nc(=O)c2c([nH]1)NCC(CCNc1ccc(C(=O)[O-])cc1)N2.[Na+] (configuration not stated) |  | >640 |  | inactive |  | > 2900 |  | 0.03 | inactive | 0.009 |  | inactive | 6 | > 640 | 7.2 | 0.2 | 800 | inactive |
| CCN(CC)CCNc1nc(Nc2ccc(Cl)c(Cl)c2)nc2ccccc12 | 11 |  | 1 | Active | Active | 6.5 | Active | 0.4 | Active | 31 | 8.2 |  | 12 |  | 61 | 5 | 2 |  |
| Nc1nc(N)c2c(ccc3cc(Br)ccc32)n1 | 4.8 | >640 | 7.5 | inactive | Active | 0.04 | inactive | 0.06 | inactive | 0.006 | 0.3 | inactive | 1 | 640 | 0.7 | 0.06 | 117 | inactive |
| CC1(C)N=C(N)N=C(N)N1OCc1ccc(Cl)c(Cl)c1 [CLOCIGUANIL] | 7 | 20 | 59 | inactive | Active | 0.14 | inactive | 54 | inactive | 0.0009 | 8.2 |  | 0.057 | 2.5 | 3.4 | 3.1 | 3800 |  |
| NC1(C(=O)O)CCCC1 [CYCLOLEUCINE] | > 7700 | >640 |  |  |  | > 7700 |  |  |  | > 7700 |  |  | > 7700 | > 640 | > 7700 | > 7700 |  |  |
